NPY-Y2 PAM-ag – potentiates or activates human NPY-Y2 receptor | activation, % at 3.6 µM | AID 1359 | hit rate 0.45% among 220,000 | P49146 | cells expressing NPY-Y2, potentiator/agonist read-out; in the data active = activation above about 27%;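 also: cells stimulated with NPY near EC25 plus isoproterenol at EC100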
NPY-Y1 PAM-ag – potentiates or activates human NPY-Y1 receptor. NPY-Y1 expressing cells, potentiator/agonist activation. activation, % at 3.6 µM. hit rate 0.37% among 220,000. P25929; in the data active = activation above about 33%, passing the limit was not always enough;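 also: cells stimulated with NPY at EC10 then isoproterenol at EC100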
Target sequence (P25929 whole entry, looked up): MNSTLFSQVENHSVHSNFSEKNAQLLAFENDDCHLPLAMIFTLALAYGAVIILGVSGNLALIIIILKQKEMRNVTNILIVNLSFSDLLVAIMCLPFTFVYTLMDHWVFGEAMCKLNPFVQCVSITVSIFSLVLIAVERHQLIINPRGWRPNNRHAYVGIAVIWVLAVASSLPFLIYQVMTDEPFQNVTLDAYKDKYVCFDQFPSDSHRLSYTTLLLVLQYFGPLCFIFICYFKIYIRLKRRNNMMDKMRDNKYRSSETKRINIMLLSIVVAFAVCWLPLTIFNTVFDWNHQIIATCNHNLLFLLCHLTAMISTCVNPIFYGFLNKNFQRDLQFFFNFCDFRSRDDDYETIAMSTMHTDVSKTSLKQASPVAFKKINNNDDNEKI
NPY Y2 blocker – antagonists of human neuropeptide Y receptor Y2; NPY-Y2 expressing cells, antagonist mode; P49146; hit rate 0.99% among 140,000; inhibition, % at 2.7 µM; in the data active = inhibition above about 17%
NPY Y1 blocker – NPY-Y1 (human) receptor antagonism; hit rate 1% among 200,000; P25929; inhibition, % at 3.6 µM; HEK293-CNG Y1 cells, membrane potential fluorescence; NPY at EC95, then isoproterenol; AID 1040;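 active = inhibition above the campaign mean inhibition of all tested compounds plus 3 SD, cut at about 20% in these data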
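Assay system: HEK293 Y1/CNG channel cell line; Doses: single compound dose of 3.6 µM, 0.4% DMSO; Timing: dye 3 h, compound 60 min room temperature, stimulation 45 min; Technique: Membrane-potential fluorescent dye readout; Measure: % inhibition of NPY effect.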
EP2 antag – EP2 receptor (human) inhibition; P43116; C6 glioma cells expressing human EP2, cAMP TR-FRET; cells stimulated with saturating PGE2; inhibition, % at 25 µM; hit rate 0.52% among 260,000; AID 1422;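 active = percent inhibition above 40 after rounding to a whole number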;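 also: rat C6 glioma host cells with rolipram phosphodiesterase inhibitor present; the protocol text gives 20 µM as final concentration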
EP2 mod – modulators of human EP2 prostaglandin E2 receptor; EP2-expressing cells, cAMP HTRF FRET, PGE2 co-stimulation; P43116; hit rate 0.83% among 260,000; induction, % at 25 µM;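 active = compounds whose cAMP rise, as percent of the full-agonist control response, exceeds 60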;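 also: rat C6 glioma line stably carrying human EP2 under a CMV promoter; the protocol text gives 20 µM as final concentration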
NPY1 antag ctr – counter-screen for NPY-Y2 antagonists: human NPY-Y1 antagonism; shares compounds with NPY Y2 blocker; cell-based NPY-Y1 antagonism counterscreen; inhibition, % at 3.6 µM; hit rate 19% among 710; AID 1256; in the data active = inhibition above about 20%;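 also: cells challenged with NPY then isoproterenol with cAMP sensed through a CNG channel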
NPY2 antag conf – human NPY-Y2 antagonism, confirmation; hit rate 32% among 710; inhibition, % at 2.8 µM; HEK293 NPY-Y2 CNG channel, membrane potential fluorescence; shares compounds with NPY Y2 blocker;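 active = mean inhibition of triplicate wells above the hit cutoff set in the primary screen, cut at about 17% in these data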
A number is an active result; ! = not confirmed by another sample. Shown are actives, neighbours in structure and some others; about 2.8% of the full set was active somewhere.

Screening Clc1ccccc1-c1nc2ccccc2c2nc3ccccc3n12 returned NPY-Y2 PAM-ag inactive, NPY-Y1 PAM-ag inactive, NPY Y2 blocker 18, NPY Y1 blocker inactive, EP2 antag inactive, EP2 mod inactive, NPY1 antag ctr inactive and NPY2 antag conf inactive.
`Cc1cc(C(F)(F)F)nc(SCC(=O)c2cccc([N+](=O)[O-])c2)n1` gave NPY-Y2 PAM-ag inactive, NPY-Y1 PAM-ag inactive, NPY Y2 blocker 19, NPY Y1 blocker inactive, EP2 antag inactive, EP2 mod inactive, NPY1 antag ctr inactive and NPY2 antag conf inactive.
Screening COc1ccc(C(=O)c2ccccc2)cc1 returned NPY-Y2 PAM-ag inactive, NPY-Y1 PAM-ag inactive, NPY Y1 blocker inactive, EP2 antag inactive and EP2 mod inactive.
`CCc1nnc2sc(-c3ccc(NC(=O)C(C)C)cc3)nn12` gave EP2 antag inactive and EP2 mod inactive.
`CSc1ccc(Cl)c(C(=O)NCCOc2cc(C)ccc2C(C)C)c1` gave NPY-Y2 PAM-ag inactive, NPY-Y1 PAM-ag inactive, NPY Y2 blocker 17, NPY Y1 blocker inactive, EP2 antag inactive, EP2 mod inactive, NPY1 antag ctr inactive and NPY2 antag conf inactive.
For CC(=O)N1CCCc2cc(C(O)CN3CCCC(C)C3)ccc21 (centres undefined) the results were EP2 antag inactive and EP2 mod inactive.
CC(=O)O[C@H]1CC[C@]2(C)C3CC[C@@]4(C)C(CC5O[C@@]6(CCC(C)CO6)[C@@H](C)C54)C3CC[C@@H]2C1 (some centres undefined) was read as EP2 antag inactive and EP2 mod inactive.
`COc1ccc(C(=O)NC(=S)Nc2ccc(NC(=O)c3ccco3)cc2)cc1[N+](=O)[O-]` gave NPY-Y2 PAM-ag inactive, NPY-Y1 PAM-ag inactive, NPY Y2 blocker 18.9, NPY Y1 blocker inactive, EP2 antag inactive, EP2 mod inactive, NPY1 antag ctr 51.6 and NPY2 antag conf 87.8.
Brc1ccc2c(c1)OCCOCCOc1cc(Br)ccc1OCCOCCOCCO2 was read as NPY-Y2 PAM-ag inactive, NPY-Y1 PAM-ag inactive, NPY Y2 blocker 24, NPY Y1 blocker inactive, EP2 antag inactive, EP2 mod inactive, NPY1 antag ctr inactive and NPY2 antag conf inactive.
`O=C(CN1CCCCC1)Nc1ccc(C(F)(F)F)cc1Cl` gave NPY-Y2 PAM-ag inactive, NPY-Y1 PAM-ag inactive, EP2 antag inactive and EP2 mod inactive.
For Cc1ccc(NC(=O)c2cc(N(C)C)ccc2[P+](=O)O)cc1 the results were NPY-Y2 PAM-ag inactive, NPY-Y1 PAM-ag inactive, NPY Y2 blocker 21, NPY Y1 blocker inactive, EP2 antag inactive, EP2 mod inactive, NPY1 antag ctr inactive and NPY2 antag conf inactive.
CCCCCSc1nnc(-c2ccccc2N)c(=O)[nH]1 was read as NPY-Y2 PAM-ag inactive, NPY-Y1 PAM-ag inactive, NPY Y2 blocker 19, NPY Y1 blocker inactive, EP2 antag inactive, EP2 mod inactive, NPY1 antag ctr inactive and NPY2 antag conf inactive.
For CC(C)c1ccccc1NC(=O)COC(=O)c1c2c(nc3ccccc13)CCN(Cc1ccccc1)C2 the results were NPY-Y2 PAM-ag inactive, NPY-Y1 PAM-ag inactive, NPY Y2 blocker 18.7, NPY Y1 blocker inactive, EP2 antag inactive, EP2 mod inactive, NPY1 antag ctr inactive and NPY2 antag conf inactive.
For O=C(Nc1ccccc1N1CCOCC1)c1cccc(F)c1 the results were NPY-Y2 PAM-ag inactive, NPY-Y1 PAM-ag inactive, NPY Y1 blocker inactive, EP2 antag inactive and EP2 mod inactive.
Screening CCOC(=O)C(C(C)=O)C(c1ccc(OCCC(C)C)cc1)C(C(C)=O)C(=O)OCC (centres undefined) returned NPY-Y2 PAM-ag inactive, NPY-Y1 PAM-ag inactive, NPY Y2 blocker 22, NPY Y1 blocker inactive, EP2 antag inactive, EP2 mod inactive, NPY1 antag ctr inactive and NPY2 antag conf inactive.
O=S(=O)(c1ccc(S(=O)(=O)N(Cc2ccco2)Cc2ccccc2Cl)cc1)N1CCCC1 was read as NPY-Y2 PAM-ag inactive, NPY-Y1 PAM-ag inactive, NPY Y2 blocker inactive, NPY Y1 blocker inactive, EP2 antag inactive and EP2 mod inactive.
Screening CCOc1ccc(C(CC(=O)O)NC(=O)c2sc3ccccc3c2Cl)cc1 (centres undefined) returned NPY-Y2 PAM-ag inactive, NPY-Y1 PAM-ag inactive, NPY Y2 blocker 19, NPY Y1 blocker inactive, EP2 antag inactive, EP2 mod inactive, NPY1 antag ctr 22 and NPY2 antag conf 28.
Screening COc1ccc(C2=C(CN(C)C)C(c3ccccc3)c3ccccc3O2)cc1 (centres undefined) returned NPY-Y2 PAM-ag inactive, NPY-Y1 PAM-ag inactive, NPY Y2 blocker 18!, NPY Y1 blocker 23!, EP2 antag inactive, EP2 mod inactive, NPY1 antag ctr 25 and NPY2 antag conf 34.
Nc1ccc2nc(-c3ccc(Cl)cc3Cl)[nH]c2c1 was read as EP2 antag inactive and EP2 mod inactive.
COC(=O)c1sc2ncn(Cc3ccc(Cl)cc3Cl)c(=O)c2c1C was read as EP2 antag inactive and EP2 mod inactive.
CCN(CC)CCCN1C(=O)c2oc3ccccc3c(=O)c2C1c1cccc(OC)c1OC (centres undefined) was read as NPY-Y2 PAM-ag inactive, NPY-Y1 PAM-ag inactive, NPY Y2 blocker 19, NPY Y1 blocker inactive, EP2 antag inactive, EP2 mod inactive, NPY1 antag ctr inactive and NPY2 antag conf inactive.
Screening NNC(=O)Cn1c(SCc2ccccc2)nc2ccccc21 returned NPY-Y2 PAM-ag inactive, NPY-Y1 PAM-ag inactive, NPY Y2 blocker 22, NPY Y1 blocker inactive, EP2 antag inactive, EP2 mod inactive, NPY1 antag ctr inactive and NPY2 antag conf inactive.
`Cc1ccc2c(c1)NC(C(C)(C)C)CO2` (centres undefined) gave NPY-Y2 PAM-ag inactive, NPY-Y1 PAM-ag inactive, NPY Y2 blocker inactive, NPY Y1 blocker inactive, EP2 antag inactive and EP2 mod inactive.
For O=c1[nH]c(SCc2cccc(F)c2)nc2c1CCCC2 the results were NPY-Y2 PAM-ag inactive, NPY-Y1 PAM-ag inactive, NPY Y2 blocker inactive, NPY Y1 blocker inactive, EP2 antag inactive and EP2 mod inactive.
Screening N=c1c(C(=O)NCc2ccco2)cc2c(=O)n3ccccc3nc2n1Cc1ccccc1 returned NPY-Y2 PAM-ag inactive, NPY-Y1 PAM-ag inactive, NPY Y2 blocker 23.6, NPY Y1 blocker inactive, EP2 antag inactive, EP2 mod inactive, NPY1 antag ctr inactive and NPY2 antag conf inactive.
O=C(NC1CCCCCC1)c1c2c(nc3ccccc13)CCN(Cc1ccccc1)C2 was read as NPY-Y2 PAM-ag inactive, NPY-Y1 PAM-ag inactive, NPY Y2 blocker 55.8, NPY Y1 blocker inactive, EP2 antag inactive, EP2 mod inactive, NPY1 antag ctr 81.1 and NPY2 antag conf 67.0.

Compound activity from PubChem.
